Laboratory results from ChEMBL document CHEMBL1795226, “Generation of novel radiolabeled opiates through site-selective iodination” (Bioorg Med Chem Lett, 2011).

Legend:
[1] = biological target: T1, Kappa-type opioid receptor (Homo sapiens, UniProt P41145); assay: Binding affinity to KOR-1 expressed in CHO cells after 90 mins; format: cell-based; conditions: for Bmax: tested as the 125I-labelled form
Method in brief: (§1)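 Saturation binding of the carrier-free 125I-radioligand (KD) in membranes of CHO cells stably transfected with the named opioid receptor. For one DOR-1 saturation, specific activity was diluted 10-fold to allow higher ligand concentrations. Curves were fit to a single site by nonlinear regression. KD is the mean ± SEM of at least 3 independent determinations.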

[2] = biological target: T2, Delta-type opioid receptor (Homo sapiens, UniProt P41143); assay: Displacement of [3H]-DPDPE from DOR-1 expressed in CHO cells after 60 mins; format: cell-based
T2 sequence (P41143 whole entry): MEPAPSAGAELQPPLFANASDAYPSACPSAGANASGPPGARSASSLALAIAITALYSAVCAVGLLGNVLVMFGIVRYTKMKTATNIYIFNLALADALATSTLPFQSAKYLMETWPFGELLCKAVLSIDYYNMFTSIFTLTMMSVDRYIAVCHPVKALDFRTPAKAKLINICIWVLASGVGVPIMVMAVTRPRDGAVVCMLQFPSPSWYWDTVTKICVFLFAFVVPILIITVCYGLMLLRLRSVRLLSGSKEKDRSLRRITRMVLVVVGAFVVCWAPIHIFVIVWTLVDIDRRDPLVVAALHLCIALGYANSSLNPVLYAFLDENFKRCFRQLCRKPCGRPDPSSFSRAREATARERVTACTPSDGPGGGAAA
Method in brief: (§2)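 Competition binding in membranes of CHO cells stably transfected with MOR-1, DOR-1 or KOR-1. Tracers were 1 nM 3H-DAMGO (MOR-1), 3H-DPDPE (DOR-1) or 3H-U69,593 (KOR-1). IC50 came from nonlinear regression and was converted to Ki. Values are the mean ± SEM of at least three independent replications.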

[3] = biological target: T1, Kappa-type opioid receptor; assay: Displacement of [3H]-U69593 from KOR-1 expressed in CHO cells after 60 mins; format: cell-based; method in brief: as §2
Mu-type opioid receptor [4] = biological target: T3, Mu-type opioid receptor (Homo sapiens, UniProt P35372); assay: Binding affinity to MOR-1 expressed in CHO cells after 90 mins; format: cell-based; conditions: for Bmax: tested as the 125I-labelled form; method in brief: as §1
T3 sequence (P35372 whole entry): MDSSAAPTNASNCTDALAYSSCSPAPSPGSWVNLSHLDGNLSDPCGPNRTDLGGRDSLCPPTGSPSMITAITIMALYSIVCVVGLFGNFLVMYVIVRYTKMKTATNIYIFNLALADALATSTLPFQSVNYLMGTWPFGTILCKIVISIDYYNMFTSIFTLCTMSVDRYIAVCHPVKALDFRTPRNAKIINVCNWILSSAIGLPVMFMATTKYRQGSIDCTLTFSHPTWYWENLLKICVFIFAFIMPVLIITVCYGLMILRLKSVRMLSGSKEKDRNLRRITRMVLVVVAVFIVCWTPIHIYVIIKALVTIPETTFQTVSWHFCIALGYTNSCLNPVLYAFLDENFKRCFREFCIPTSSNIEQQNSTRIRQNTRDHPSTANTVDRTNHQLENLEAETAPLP

[5] = biological target: T2, Delta-type opioid receptor; assay: Binding affinity to DOR-1 expressed in CHO cells after 90 mins; format: cell-based; conditions: for Bmax: tested as the 125I-labelled form; method in brief: as §1
Mu-type opioid receptor [6] = biological target: T3, Mu-type opioid receptor; assay: Displacement of [3H]-DAMGO from MOR-1 expressed in CHO cells after 150 mins; format: cell-based; method in brief: as §2
[7] = biological target: T1, Kappa-type opioid receptor; assay: Displacement of [125I]-IBNtxA from KOR-1 expressed in CHO cells; format: cell-based
[8] = biological target: T1, Kappa-type opioid receptor; assay: Displacement of [125I]-IBNalA from KOR-1 expressed in CHO cells; format: cell-based
Mu-type opioid receptor [9] = biological target: T3, Mu-type opioid receptor; assay: biochemical; format: cell-based, CHO
Mu-type opioid receptor [10] = biological target: T3, Mu-type opioid receptor; assay: biochemical; format: cell-based, CHO; remark: listed apart in the source
Mu-type opioid receptor [11] = biological target: T3, Mu-type opioid receptor; assay: biochemical; format: cell-based, CHO; remark: listed apart in the source

T1 sequence (P41145 whole entry): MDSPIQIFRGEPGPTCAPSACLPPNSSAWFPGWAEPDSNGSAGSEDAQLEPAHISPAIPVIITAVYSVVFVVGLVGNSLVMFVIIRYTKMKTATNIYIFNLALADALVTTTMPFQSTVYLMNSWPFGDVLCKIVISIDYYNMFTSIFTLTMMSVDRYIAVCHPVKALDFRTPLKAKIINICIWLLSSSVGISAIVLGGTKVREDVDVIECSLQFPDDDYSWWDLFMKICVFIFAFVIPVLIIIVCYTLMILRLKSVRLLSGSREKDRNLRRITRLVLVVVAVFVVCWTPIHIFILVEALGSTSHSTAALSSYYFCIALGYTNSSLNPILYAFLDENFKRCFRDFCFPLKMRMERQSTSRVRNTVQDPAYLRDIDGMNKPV

SMILES: C=CCN1CC[C@]23c4c5ccc(O)c4O[C@H]2[C@H](NC(=O)c2cccc(I)c2)CC[C@@]3(O)[C@H]1C5
- Bmax [1]: 1.15 pmol/mg
- Ki [2]: 2.55 nM
- Ki [3]: 0.08 nM
- Bmax (Mu-type opioid receptor [4]): 1.18 pmol/mg
- Bmax [5]: 2.7 pmol/mg
- Ki (Mu-type opioid receptor [6]): 0.7 nM

SMILES: O=C(N[C@@H]1CC[C@@]2(O)[C@H]3Cc4ccc(O)c5c4[C@@]2(CCN3CC2CC2)[C@H]1O5)c1cccc([125I])c1
- Kd [1]: 0.027 nM
- Kd (Mu-type opioid receptor [4]): 0.11 nM
- Kd [5]: 0.24 nM

SMILES: N=C(N)Nc1ccc2[nH]c3c(c2c1)C[C@@]1(O)[C@H]2Cc4ccc(O)c5c4[C@@]1(CCN2CC1CC1)[C@H]3O5 [GUANIDINONALTRINDOLE]
- Ki [7]: 0.15 nM
- Ki [8]: 0.19 nM

SMILES: C=CCN1CC[C@]23CCCC[C@H]2[C@H]1Cc1ccc(O)cc13 [LEVALLORPHAN]
- Ki (Mu-type opioid receptor [9]): 1.29 nM
- Ki (Mu-type opioid receptor [10]): 1.69 nM
- Ki (Mu-type opioid receptor [11]): 0.48 nM

SMILES: CN1CC[C@]23c4c5ccc(O)c4O[C@H]2[C@H](NC(=O)c2cccc(I)c2)CC[C@@]3(O)[C@H]1C5
- Ki [3]: 9 nM
- Bmax (Mu-type opioid receptor [4]): 1.49 pmol/mg
- Ki (Mu-type opioid receptor [6]): 1.75 nM

SMILES: CN1CC[C@]23c4c5ccc(O)c4O[C@H]2[C@H](NC(=O)c2cccc([125I])c2)CC[C@@]3(O)[C@H]1C5
- Kd (Mu-type opioid receptor [4]): 0.08 nM

SMILES: O=C(N[C@@H]1CC[C@@]2(O)[C@H]3Cc4ccc(O)c5c4[C@@]2(CCN3CC2CC2)[C@H]1O5)c1cccc(I)c1
- Bmax [1]: 0.57 pmol/mg
- Ki [2]: 0.58 nM
- Ki [3]: 0.23 nM
- Bmax (Mu-type opioid receptor [4]): 3.81 pmol/mg
- Bmax [5]: 0.96 pmol/mg
- Ki (Mu-type opioid receptor [6]): 2.5 nM

SMILES: C=CCN1CC[C@]23c4c5ccc(O)c4O[C@H]2[C@H](NC(=O)c2cccc([125I])c2)CC[C@@]3(O)[C@H]1C5
- Kd [1]: 0.05 nM
- Kd (Mu-type opioid receptor [4]): 0.22 nM
- Kd [5]: 2.5 nM
